Source: PubChem (several laboratories)
Most compounds without a hit are left out; they make up all but 2.3% or so of the library.
ROMK primary = modulates human ROMK potassium channel activity; P48048; Tet-inducible ROMK, thallium flux fluorescence; actives lie on both sides; B-score at 10 µM; hit rate 2% among 130,000; AID 1918;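 active = signal ratio slope over the read window, or its plate-corrected B-score, at least 3 SD from the plate mean, either direction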;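 also: B-score of the F/F0 ratio slope over 7 to 12 s after thallium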
Target sequence (P48048 whole entry, looked up): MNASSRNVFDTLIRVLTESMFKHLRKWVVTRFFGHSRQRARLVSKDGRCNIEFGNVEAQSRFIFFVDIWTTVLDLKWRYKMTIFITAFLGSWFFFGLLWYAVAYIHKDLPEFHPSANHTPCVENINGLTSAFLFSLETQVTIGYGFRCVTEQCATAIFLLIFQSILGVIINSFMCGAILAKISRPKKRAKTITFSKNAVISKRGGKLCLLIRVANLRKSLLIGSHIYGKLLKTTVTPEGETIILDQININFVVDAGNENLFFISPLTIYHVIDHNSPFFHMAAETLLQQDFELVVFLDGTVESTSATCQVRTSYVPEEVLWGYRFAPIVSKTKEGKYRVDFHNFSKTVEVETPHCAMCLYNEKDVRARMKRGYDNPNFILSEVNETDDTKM
ABCB1 inh = inhibitors of human ABCB1 transporter, ABCG2 counter-screen; P08183; CCRF-Adr cells, JC-1 efflux, flow cytometry; inhibition, % at 6.6 µM; hit rate 0.067% among 190,000; AID 1326; in the data active = inhibition above about 40%;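 also: 0% = vehicle and 100% = reference inhibitor; higher value means more JC-1 retained so stronger ABCB1 efflux block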
ABCG2 block = inhibitors of human ABCG2 transporter, ABCB1 counter-screen; Q9UNQ0; IgMXP3 cells, JC-1 efflux, flow cytometry; inhibition, % at 6.6 µM; hit rate 0.1% among 190,000;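 active = inhibition above 80%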;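 also: 0% = DMSO and 100% = nicardipine control wells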
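material = IgMXP3 (ABCG2) plus far-red-tagged CCRF-Adr (ABCB1) cells | amount = 3 million cells/mL, equal mix of both lines | also added = JC-1 transporter substrate | dosing = one concentration, 6.6 µM final | schedule = 10 min at 25 °C | measured by = flow cytometric JC-1 green MFI at 530 nm | read-out basis = percent efflux inhibition, scaled nicardipine 100% to DMSO 0%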
Insulin prom up = MIN6 insulin promoter up-regulation. z-score at 5 µM. hit rate 0.3% among 190,000. MIN6 insulin promoter-GFP reporter, high-content imaging; hits give high values;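 active = z-score above 3 at 5 µM with at least 500 cells counted in the well; inconclusive = wells under 500 cells, flagged as cytotoxic or low count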
sdo1 growth = compounds rescuing growth of sdo1-depleted yeast, bone marrow failure model. hit rate 0.21% among 140,000. S. cerevisiae sdo1-depleted JHY4D growth rescue, OD600 30 h; hits give high values; pdr5 snq2 efflux-pump mutant strain. z-score at 10 µM. AID 817;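 active = z-score above 3 at both the 24 hr and the 30 hr optical density reads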;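 also: z-score against mean and SD of all compound wells on the same plate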
Autophagy mod = alters autophagy in cells; MEF GFP-LC3 puncta imaging; test concentration mostly 10 µM; calls only at 10 µM (by protocol); hit rate 0.98% among 190,000;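 active = percentage of spot-positive cells more than 3 SD above its plate mean, without a fluorescence outlier flag or 80% toxicity; inconclusive = no clear call, values can overlap the other calls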;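 also: spot-positive cell cutoff set from DMSO-treated cells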
ROMK retest = retested hit modulating human ROMK potassium channel | shares compounds with ROMK primary | hit rate 54% among 3,000 | ROMK thallium flux, fluorescence ratio; hits give low values | normalized thallium flux (F/F0 slope) at 10 µM;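 active = Flux at 10 µM at least 3 SD below or above vehicle control mean in one or both replicates; inconclusive = no clear call, values can overlap the other calls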
Numbers without * were called inactive; i = inactive; ? = inconclusive; / = not tested or not shown; + = active, no number; [ ] = dose if it differs, or a comment.

SMILES	ROMK primary	ABCB1 inh	ABCG2 block	Insulin prom up	sdo1 growth	Autophagy mod	ROMK retest
Cc1noc(C)c1CS(=O)(=O)c1ccc(Br)cc1	/	0	1	3.2*	0.29	i	0.082
Cc1ccc(OCC(O)Cn2c(=N)n(Cc3ccccc3)c3ccccc32)cc1 (stereo not drawn)	-4.6*	2	-4	/	-1	i	0.052*
O=C1CC(c2ccc(Cl)c(Cl)c2)CC(O)=C1C=NCCN1CCNCC1 (stereo not drawn)	/	0	0	0.95	0.46	i	0.057*
COCCCNC(=O)C1CCC(CNS(=O)(=O)c2ccc(Cl)cc2)CC1 (stereo not drawn)	/	-1	2	-0.03	/	i	0.086
O=C1N/C(=C/c2ccc(N3CCOCC3)o2)C(=O)N1c1ccccc1	-3.4*	0	0	0.51	-0.25	i	0.049*
O=C1NC[C@H](c2ccccc2)N(CCc2cccc(F)c2)C1=O	/	/	/	-0.11	/	/	/
CC(C)OC(=O)C[N+](C)(C)CCN1C(=O)C2C(c3ccccc3)C=CC(c3ccccc3)C2C1=O (stereo not drawn)	-3.3*	0	3	?	/	i	?
O=C(NCCCCO)c1ccc2c3c(cccc13)CC2	0.78	0	2	-0.04	/	i	/
COc1ccc(NC(=O)Nc2nnc(-c3cccs3)s2)cc1	/	/	/	-0.36	/	/	/
COc1ccc(C2NCCc3c2[nH]c2ccccc32)cc1COc1ccc(F)cc1 (stereo not drawn)	-1.6	0	-2	-0.81	-1.6	i	/
Clc1cccc2c1Sc1ccccc1CC2N1CCNCC1 (stereo not drawn)	-3.1*	1	-2	-1.7	-1.1	i	0.051*
CCCCNC(=O)C1CCN(S(=O)(=O)c2c(C)noc2/C=C\c2ccc(OC)cc2)CC1	/	0	0	0.07	-1.1	i	0.081
COc1cccc(NC2=C(Cl)C(=O)OC2OC(=O)c2ccco2)c1 (stereo not drawn)	-0.25	0	2	-0.18	/	i	/
O=C(Nc1ccc(Cl)cc1)c1ccc(Br)cc1F	/	2	23	-0.49	/	i	/
N=c1n(Cc2ccccc2)c2ccccc2n1CC(O)COc1ccc(Cl)cc1Cl (stereo not drawn)	-1.6	-2	2	?	/	i	/
CCNc1nc(NCC)n2c(SC(C(=O)Nc3cc(Cl)cc(Cl)c3)c3ccccc3)nnc2n1 (stereo not drawn)	/	1	1	0.01	0.17	i	/
CCOc1ccsc1C(=O)O	/	/	/	-0.03	/	/	/
COc1cc(OC)c(NC(=O)c2c(-c3ccccc3)noc2C)cc1Cl	/	0	13	-0.38	-0.31	i	/
COc1cc(/C=N/N=C(N)N)ccc1OCc1ccccc1Cl	-3.7*	0	5	0.03	/	i	0.055*
O=C1COc2ccc(C(=O)COC(=O)c3ccco3)cc2N1	-0.067	/	/	0.3	/	/	/
Clc1ccc(-c2nnc(CSc3nnc(-c4cccs4)n3Cc3ccccc3)o2)cc1	-2.1	7	18	-1.6	-1.1	i	0.072
CCc1n(CC(O)COC2CCCCC2)c2ccccc2[n+]1C (stereo not drawn)	0.0095	1	3	-0.23	/	i	/
O=S(=O)(NC1CCN(Cc2ccccc2)CC1)c1ccc2ccccc2c1	-3.5*	0	0	-0.22	/	i	0.064*
COC(=O)CSC1=C(C#N)C(c2ccc(F)cc2)CC(=O)N1 (stereo not drawn)	/	0	1	-0.02	0.17	/	/
CCSc1nnc(NC(=O)[C@@H](NC(=O)c2cc(OC)cc(OC)c2)C(C)C)s1	0.27	0	0	-0.59	/	i	/
SMILES	ROMK primary	ABCB1 inh	ABCG2 block	Insulin prom up	sdo1 growth	Autophagy mod	ROMK retest
COc1ccccc1N1CCN(C(=S)NC(=O)/C=C/c2ccccc2)CC1	-0.99	/	/	0.68	/	/	/
CC(=O)N1CCN(c2ccccc2NC(=O)COc2ccc(Br)cc2)CC1	/	2	0	/	0.24	i	/
O=C(CN1C(=O)c2ccccc2C1=O)N1CCN(c2ccccc2)CC1	0.69	1	2	0.95	0.93	i	/
CCOC(=O)c1c(CSC(=N)N)n(-c2ccc(C)cc2)c2cc(Br)c(OC(C)=O)cc12	/	6	37	/	-0.81	i	0.045*
COc1ccc(N(C(=O)CCl)C(C(=O)NCCc2ccccc2)c2cccs2)cc1Cl (stereo not drawn)	-3.3*	4	5	-1.6	-0.9	i	0.063*
COc1c(C(CC(C)C)OC(C)=O)ccc2c1C(=O)OCc1cc(C)cc(O)c1O2 (stereo not drawn)	/	/	/	-0.42	/	/	/
CCOC(=O)c1nc(-c2ccccc2)oc1N1CCOCC1	-0.56	0	4	-0.36	/	i	/
Cc1ccc2c(c1)C(=O)C(=O)N2CCOc1ccccc1	/	1	4	-0.05	/	i	/
CCCCOc1ccc(C(=S)N2CCC(C(N)=O)CC2)cc1	-0.15	0	0	0.62	/	i	/
O=S(=O)(NCc1ccccc1)NCc1ccccc1	/	1	11	-0.37	/	i	0.083
COc1ccc(-c2nc(CN3CCC(C(=O)N4CCc5ccccc54)CC3)c(C)o2)cc1OC	/	0	-1	0.17	-0.35	i	?
NC(N)=N/N=C/c1ccc2cccc(OCc3ccccc3)c2n1	-3.7*	/	/	-2	/	/	0.049*
CCN(CC)C(=O)Cn1c(=O)c2ccccc2n2c(=S)sc(-c3cccc(C)c3)c12	/	1	-1	1.4	-0.09	+	0.049*
Cc1ccccc1OC1=NS(=O)(=O)c2ccccc21	-2.6*	0	0	0.41	/	i	0.064*
COc1ccccc1C(c1nnnn1Cc1ccccc1)N1CCN(C2CCCC2)CC1 (stereo not drawn)	/	1	1	/	-0.23	i	/
COc1ccc2cc(C(=O)N/N=C/c3sc4ccccc4c3O)ccc2c1	-2.8*	0	-13	/	0.27	i	0.048*
N=c1n(Cc2ccc(Cl)cc2)c2ccccc2n1CC(O)COc1ccccc1 (stereo not drawn)	-4.2*	1	2	-1.4	/	i	0.054*
CCC(C)(C)C1CCc2c(sc(NC(=O)c3ccccc3C(=O)O)c2C#N)C1 (stereo not drawn)	/	/	/	/	/	/	0.11*
CC(C)(C)c1cc(CN(CCO)CCO)c(O)c(C(C)(C)C)c1	/	/	/	0.27	/	/	/
COc1cccc(/C=C/C(=O)c2c(O)cc(C)oc2=O)c1O	-5.9*	0	1	-0.67	-0.4	i	0.057*
COc1ccc(/C=N/N=C/c2ccc(OC)c(OC)c2)cc1OC	/	0	1	0.22	0.14	i	/
COc1ccc(Nc2nc3c([nH]2)c(=O)[nH]c(=O)n3C)cc1	0.34	0	0	/	/	i	/
Cc1ccc(OCCCCNC2CCCC(C)C2C)c(C)c1 (stereo not drawn)	/	0	-3	-0.83	/	i	0.053*
CC(=O)Oc1ccc(N(C(C)=O)S(=O)(=O)c2ccc(C)c([N+](=O)[O-])c2)cc1	0.54	0	-1	0.74	2.2	i	/
CCOC(=O)c1ccc(-c2ccc(/C=N/NC(=O)Cc3nnc(N)s3)o2)cc1	-12*	/	/	1.5	/	/	0.078
Cc1ccc(/C=C2/C(=O)ON=C2c2ccccc2)o1	/	/	/	-0.29	/	/	0.04*
